Here are results for two compounds from ChEMBL document CHEMBL1649151, “Urinary bactericidal activity of Doripenem versus that of levofloxacin in patients with complicated urinary tract infections or pyelonephritis” (Antimicrob Agents Chemother, 2009).

Converted amounts (≈) assume the structure as drawn.

For test [1], the system named is Escherichia coli. The experiment in a line: Antimicrobial activity against Escherichia coli 1780063 B-A isolated from patient with pyelonephritis assessed as >3-log reduction in urinary bacterial titer after 8 hrs. It is filed as functional, Urine. The method in brief:
(§1)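 Urine was collected before dosing and on day 3 of i.v. therapy (steady state), in 4-h intervals from infusion start (0–4 to 20–24 h), stored at −80°C and sterile filtered. It was serially diluted twofold (1:0 to 1:131,072) in the patient's drug-free pre-dose urine. Microdilution used an inoculum of 1.0 x 10^6–9.5 x 10^6 CFU/ml, incubated 18 h at 37°C, then subcultured 24 h on blood agar. The endpoint was >99.9% kill, reported as reciprocal titer.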

The test system of test [2] is Escherichia coli. The experiment in a line: Antimicrobial activity against Escherichia coli 1821385 B-C isolated from patient with pyelonephritis assessed as >3-log reduction in urinary bacterial titer after 12 hrs. The test is classed as functional, Urine. The method in brief: (§2)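 Urine was collected on day 3 of i.v. therapy (steady state) over 4-h intervals from infusion start (0–4 to 20–24 h), stored at –80°C and sterile filtered. It was serially diluted twofold (1:0 up to 1:131,072) in the patient's own pre-dose drug-free urine. Microdilution used a final inoculum of 1.0 x 10^6 to 9.5 x 10^6 CFU/ml, incubated 18 h at 37°C in air. 10 µl was subcultured onto 5% blood Columbia agar for 24 h at 37°C. The bactericidal endpoint was >99.9% (>3-log) kill, reported as a reciprocal titer.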

Test [3] has as its system Escherichia coli. Put plainly: Antimicrobial activity against Escherichia coli 1780063 B-A isolated from patient with pyelonephritis assessed as >3-log reduction in urinary bacterial titer after 12 hrs. It is filed as functional, Urine. The method in brief:
as §1

Test [4] concerns Escherichia coli. Put plainly: Antimicrobial activity against Escherichia coli 1889646 B-F isolated from patient with pyelonephritis assessed as >3-log reduction in urinary bacterial titer after 16 hrs. It is filed as functional, Urine. Summed up: as §2
Test [5] relates to Staphylococcus haemolyticus. The experiment in a line: Antimicrobial activity against Staphylococcus haemolyticus 1949819 B-M isolated from patient with pyelonephritis assessed as >3-log reduction in urinary bacterial titer after 12 hrs. It is filed as functional, Urine.
The subject of test [6] is Staphylococcus haemolyticus. The experiment in a line: Antimicrobial activity against Staphylococcus haemolyticus 1949819 B-M isolated from patient with pyelonephritis assessed as >3-log reduction in urinary bacterial titer after 8 hrs. It is filed as functional, Urine.
Test [7] concerns Escherichia coli. The experiment in a line: Antimicrobial activity against Escherichia coli 1780063 B-A isolated from patient with pyelonephritis by Etest. It is filed as functional.
Test [8] has as its system Staphylococcus haemolyticus. The experiment in a line: Antimicrobial activity against Staphylococcus haemolyticus 1949819 B-M isolated from patient with pyelonephritis assessed as >3-log reduction in urinary bacterial titer after 24 hrs. The test is classed as functional, Urine.
The nature of test [9]: T>MIC in Prevotella spp.-infected patient at 250 to 1000 mg/kg administered every 8 hrs. It is filed as functional. Particulars: dose mg/kg 250-1000; pooled result: one value given for 10 cell lines, strains, targets or settings.
The subject of test [10] is Escherichia coli. The experiment in a line: Antimicrobial activity against Escherichia coli 2062717 B-P isolated from patient with pyelonephritis assessed as >3-log reduction in urinary bacterial titer after 4 hrs. The test is classed as functional, Urine.
The test system of test [11] is Escherichia coli. Put plainly: Antimicrobial activity against Escherichia coli 2297257 B-W isolated from patient with pyelonephritis assessed as >3-log reduction in urinary bacterial titer after 20 hrs. The test is classed as functional, Urine.
The subject of test [12] is Escherichia coli. Put plainly: Antimicrobial activity against Escherichia coli 2297257 B-W isolated from patient with pyelonephritis assessed as urinary bactericidal titer.
Test [13] has as its system Escherichia coli. Put plainly: Antimicrobial activity against Escherichia coli 2297257 B-W isolated from patient with pyelonephritis assessed as >3-log reduction in urinary bacterial titer after 8 hrs. The test is classed as functional, Urine.
Test [14] deals with Enterococcus faecalis. Put plainly: Antimicrobial activity against Enterococcus faecalis 2215770 B-T isolated from patient with pyelonephritis assessed as >3-log reduction in urinary bacterial titer after 16 hrs. The test is classed as functional, Urine. The method in brief: as §1
Test [15] has as its system Escherichia coli. Put plainly: Antimicrobial activity against Escherichia coli 1889645 B-I isolated from patient with pyelonephritis assessed as >3-log reduction in urinary bacterial titer after 16 hrs. It is filed as functional, Urine. The method in brief: as §2
Test [16] relates to Enterococcus faecalis. Put plainly: Antimicrobial activity against Enterococcus faecalis 2215770 B-T isolated from patient with pyelonephritis assessed as >3-log reduction in urinary bacterial titer after 8 hrs. It is filed as functional, Urine. Summed up: as §1
In test [17] the test system is Escherichia coli. The experiment in a line: Antimicrobial activity against Escherichia coli 1821386 B-D isolated from patient with pyelonephritis assessed as >3-log reduction in urinary bacterial titer after 20 hrs. It is filed as functional, Urine. The method in brief:
as §2

In test [18] the test system is Staphylococcus epidermidis. The experiment in a line: Antimicrobial activity against Staphylococcus epidermidis 1949822 B-J isolated from patient with pyelonephritis assessed as >3-log reduction in urinary bacterial titer after 16 hrs. It is filed as functional, Urine.
Test [19] has as its system Enterococcus faecalis. The experiment in a line: Antimicrobial activity against Enterococcus faecalis 2215767-10 B-S isolated from patient with pyelonephritis assessed as >3-log reduction in urinary bacterial titer after 24 hrs. It is filed as functional, Urine. Summed up: as §1
In test [20] the test system is Staphylococcus aureus. Put plainly: Antimicrobial activity against Staphylococcus aureus 2215767-9 B-S isolated from patient with pyelonephritis assessed as >3-log reduction in urinary bacterial titer after 24 hrs. The test is classed as functional, Urine.
Test [21] concerns Staphylococcus aureus. Put plainly: Antimicrobial activity against Staphylococcus aureus 1889640 A-Z isolated from patient with pyelonephritis assessed as >3-log reduction in urinary bacterial titer after 20 hrs. It is filed as functional, Urine.
Test [22] relates to Escherichia coli. Put plainly: Antimicrobial activity against Escherichia coli 1655646 A-Y isolated from patient with pyelonephritis assessed as >3-log reduction in urinary bacterial titer after 24 hrs. The test is classed as functional, Urine. Summed up: as §1
Test [23] concerns Escherichia coli. Put plainly: Antimicrobial activity against Escherichia coli 2062716 B-R isolated from patient with pyelonephritis assessed as >3-log reduction in urinary bacterial titer after 24 hrs. The test is classed as functional, Urine. The method in brief:
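Patient urine was collected on day 3 of i.v. therapy (steady state) over 4-h intervals after infusion start, stored at –80°C, and sterile filtered. It was twofold serially diluted (1:0 to 1:131,072) in the patient's own pre-dose drug-free urine, inoculated to 1.0 x 10^6–9.5 x 10^6 CFU/ml, and incubated for 18 h at 37°C. Subcultures were grown on blood agar for 24 h. The UBT is the reciprocal of the highest dilution giving >99.9% kill.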

Test [24] has as its system Escherichia coli. Put plainly: Antimicrobial activity against Escherichia coli 1655646 A-Y isolated from patient with pyelonephritis assessed as >3-log reduction in urinary bacterial titer after 20 hrs. It is filed as functional, Urine. The method in brief: as §1
Test [25] relates to Enterococcus faecalis. The experiment in a line: Antimicrobial activity against Enterococcus faecalis 2297262-10 B-V isolated from patient with pyelonephritis assessed as >3-log reduction in urinary bacterial titer after 16 hrs. The test is classed as functional, Urine. Summed up:
as §1

In test [26] the test system is Escherichia coli. The experiment in a line: Antimicrobial activity against Escherichia coli 1655646 A-Y isolated from patient with pyelonephritis by Etest. It is filed as functional.
The test system of test [27] is Staphylococcus epidermidis. Put plainly: Antimicrobial activity against Staphylococcus epidermidis 2297262-9 B-V isolated from patient with pyelonephritis assessed as >3-log reduction in urinary bacterial titer after 16 hrs. It is filed as functional, Urine.
Test [28] deals with Staphylococcus aureus. The experiment in a line: Antimicrobial activity against Staphylococcus aureus 2215767-9 B-S isolated from patient with pyelonephritis assessed as >3-log reduction in urinary bacterial titer after 12 hrs. It is filed as functional, Urine.
The test system of test [29] is Staphylococcus epidermidis. The experiment in a line: Antimicrobial activity against Staphylococcus epidermidis 1949822 B-J isolated from patient with pyelonephritis assessed as >3-log reduction in urinary bacterial titer after 4 hrs. It is filed as functional, Urine.
Test [30] concerns Escherichia coli. Put plainly: Antimicrobial activity against Escherichia coli 1655646 A-Y isolated from patient with pyelonephritis assessed as >3-log reduction in urinary bacterial titer after 4 hrs. It is filed as functional, Urine. Summed up:
as §1

A further test has as its system Serratia marcescens. The experiment in a line: Antimicrobial activity against Serratia marcescens 2297260 B-U isolated from patient with pyelonephritis assessed as >3-log reduction in urinary bacterial titer after 12 hrs. It is filed as functional, Urine.
Test [31] has as its system Escherichia coli. Put plainly: Antimicrobial activity against Escherichia coli 1780064 A-X isolated from patient with pyelonephritis assessed as >3-log reduction in urinary bacterial titer after 4 hrs. It is filed as functional, Urine. The method in brief:
as §2

In a further test the test system is Pseudomonas aeruginosa. Put plainly: Antimicrobial activity against Pseudomonas aeruginosa 2062713 B-Q isolated from patient with pyelonephritis assessed as >3-log reduction in urinary bacterial titer after 12 hrs. The test is classed as functional, Urine.

The term MIC denotes the least concentration at which growth counts as inhibited. In the case of `C[C@@H](O)[C@H]1C(=O)N2C(C(=O)O)=C(S[C@@H]3CN[C@H](CNS(N)(=O)=O)C3)[C@H](C)[C@H]12` [DORIPENEM], the urinary bactericidal titer with Escherichia coli [1] is 1024 reciprocal titer; in the test with Escherichia coli [2], 32800 reciprocal titer; in the test with Escherichia coli [3] it was 4096 reciprocal titer; in the test on Escherichia coli [4] it was 8192 reciprocal titer; in [5], 1024 reciprocal titer; in test [6], 128 reciprocal titer. Moreover, the urinary bactericidal titer was determined as 128 reciprocal titer in test [8]; 32800 reciprocal titer in the test on Escherichia coli [10]; 32800 titer in the test with Escherichia coli [11]; 4096 reciprocal titer in the test with Escherichia coli [12]; 2048 reciprocal titer in the test on Escherichia coli [13]; 512 reciprocal titer with Enterococcus faecalis [14]. For the same compound, the results for the urinary bactericidal titer with Escherichia coli [15] and with Enterococcus faecalis [16] were 32800 titer and 512 reciprocal titer, respectively. In the test on Escherichia coli [7], this compound returned an MIC of 0.03 µg/mL (≈ 0.0713 µM). Further, in test [9], the “fT>MIC” value was determined as 35%.
Turning to `C[C@H]1COc2c(N3CCN(C)CC3)c(F)cc3c(=O)c(C(=O)O)cn1c23.C[C@H]1COc2c(N3CCN(C)CC3)c(F)cc3c(=O)c(C(=O)O)cn1c23.O` [LEVOFLOXACIN], the urinary bactericidal titer in the test with Escherichia coli [17] came out at 2048 reciprocal titer; in test [18], 4 reciprocal titer; in the test on Staphylococcus aureus [20], 0 reciprocal titer; in the test on Staphylococcus aureus [21], 64 reciprocal titer; in the test with Escherichia coli [22], 256 reciprocal titer; in the test on Escherichia coli [23], 64 reciprocal titer. Moreover, the urinary bactericidal titer in the test with Escherichia coli [24] worked out at 1024 reciprocal titer; with Enterococcus faecalis [25] it was 0 reciprocal titer; in test [27] it was 2 reciprocal titer; with Staphylococcus aureus [28] it was 1 reciprocal titer; in test [29], 4 reciprocal titer; in the test with Escherichia coli [30], 2048 reciprocal titer. Besides, the urinary bactericidal titer in the test on Serratia marcescens is 128 reciprocal titer; in the test on Escherichia coli [31], 1024 reciprocal titer; in the test with Pseudomonas aeruginosa, 4 reciprocal titer. In the test on Enterococcus faecalis [19], the Time turned out to be 0 h. The compound also yielded an MIC against Escherichia coli [26] of 0.047 µg/mL.
